The labels stand for the following.
B1: tRNA (parent)
chain: GUUCCGUUGGCGUAAUGGUAACGCGUCUCCCUCCUAAGGAGAAGACUGCGGGUUCGAGUCCCGUACGGAACG

Results on 38 variants are retold here after the RNAGym collection of RNA variant scans (doi:10.1126/science.aae0568).

This sample holds only a part of the variants without activity. Where only a bound is given, the exact number is not on record here.

The data set covers variants of B1. In words: yeast fitness relative to wild type (ratio to wild type); higher = fitter; tRNA-Arg(CCU), competitive growth, 37 C, YPD. The procedure, abridged: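 Amplicons of the tRNA-Arg(CCU) gene were sequenced, 100-nucleotide paired-end, from the start population and from each end population of a pooled yeast competition. The competition, in six parallel replicates, lasted 24 hours in YPD at 37°C. Fitness relative to wild type was calculated from changes in genotype frequencies. Genotypes had to have ≥ 100 starting reads, and estimates < 0.5 were set to 0.5.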
As to GUUCCGUUGGCAUAAUGGUAACCAAUCUCCCUCCUAAGGAGAAGACUGCGGGUUCGAGUCCCGUACGGAACG [G12A G23C C24A G25A], the yeast fitness is at most 0.5. The figure for GUUCCGUUGGCAUAAUGGUAACGCGUCUCCCUCCUAAGGAGAAGACUGCGGGUUCGAGUCCCGUACAGAACG [G12A G67A] is 0.857. With GUUCCGUUGGCAUAAUGGUAACCCGUCUCCCUCCUAAGGAGAAGACUGCGGGUUCCAGUCGCGUACGGAACG [G12A G23C G56C C61G] the figure was at most 0.5; with GUUCCGUUGGCAUAAUGGUAACCCGUCUCGCUCCUAUGGAGAAGACUGCGGGUUCGAGUCCUGUUCGGAACG [G12A G23C C30G A37U C62U A65U], at most 0.5; with GUUCCGUUGGCAUAAUGGUAACGCGUCUCCCUCCUAAAGAGAAGACUGCGGGUUCCAGUCCAGUCCGGAACG [G12A G38A G56C C62A A65C], at most 0.5. The figure for GUUCCGUUGGCACAAUGGUAAAGCGCCUCCCUCCUAAGGAGAAGACAGCGGGUGCGAGUCCCGUACGGAACG [G12A U13C C22A U26C U47A U54G] is at most 0.5; for GUUCCGUUGGCAUAAUGGUAACGCGUCUCCCUCCUAAGGAGAAGACUCCGGGUUCGAGUCCCGUACGCAUCG [G12A G48C G68C A70U] it is at most 0.5; for GUUCCGUUGGCAGAAUGGUAACCGGUCUGCCUCCUCAGGAGAAGACUGCGGGUUCGAGUCCCGUACGGAACG [G12A U13G G23C C24G C29G A36C] it is at most 0.5.

Consider GUUCCGUUGGCAUAAUGGUAACGCGUCUCCCUCCUAAGGACAAGACUGCGGGUUCGAGUCCCGUACGGAACG [G12A G41C], for which the yeast fitness was determined as 0.864. Consider GUUCCGUUGGCAUAAUGGUAACGCGUCUCCCUCCUAAGGAAAAGACUGCGGGUUCGAGUCCCGUACGGAACG [G12A G41A], for which the yeast fitness was found to be 0.889. The figure for GUUCCGUUGGCAUAAUGGCAACGCGUCCCCCUCCUAAGGAGAAGACUGCGGGUUGGAGUCCCGUACGGAACG [G12A U19C U28C C55G] is at most 0.5; for GUUCCGUUGGCAUAAUGGUAACGCGUCUCCCUCCUAAGGAGAAAACUGCGGGUUCGAGUCCCGUACCGAACG [G12A G44A G67C] it is 0.62; for GUUCCGUUGGCAUAAUGGUAACGCGUCUCCCUCCUAAGGAGAAGACUGCGAGUUCGAGUCCCGUGCGGAACG [G12A G51A A65G] it is at most 0.5. With GUUCCGUUGGCAUAAUGGUAACGCGUCUCCCUCCUAAGGAGAAGACUGCAGGUUCGAGUACCGUACGGAACG [G12A G50A C60A] the figure was at most 0.5. The figure for GUUCCGUUGGCAUAAUGGUAACGCGUCUCCCUCCUAAGGAGAAAACUGCGGGUUCGAGUCCCGUAUGGAACG [G12A G44A C66U] is 0.697; for GUUCCGUUGGCAUAAUGGGAACGCGUCUCCCUCCCAAGGUGGAGACUGCGGGUUCGAGUCCCGUACGGAACG [G12A U19G U35C A40U A42G] it is at most 0.5; for GUUCCGUUGGCAUAAUGGUAACGCAUCUCCCUCCUAAGGAGAAGACUGCGGGUUCGAGUCCCGUUCGGAACG [G12A G25A A65U] it is 0.756. As to GUUCCGUUGGCAUAAUGGUAACGCAUCUCCCUCCUAAGGAGAAGACUGCGGGUUCGAGUCCCGUGCGGAACG [G12A G25A A65G], the yeast fitness was 0.682. Turning to GUUCCGUUGGCAUAAUGGUAACCCGUCUCCCUCCUAAGGAGAAGACUGCGGGUUCGAGUCGCGUACGGAACG [G12A G23C C61G], the yeast fitness was at most 0.5. With GUUCCGUUGGCAUAAUGGUAACGCGUCUCCCUCCUAAGGAGAAGACUGCGGGUUCGAAUCCCGUACGGAACG [G12A G58A] the figure was 0.924; with GUUCCGUUGGCAUAACGGUAACGCGUAUCCCUCCUAAGGAGAAGACUGCGGGUUCGAGUCCCGUACGGAACG [G12A U16C C27A], at most 0.5. The figure for GUUCCGUUGGCAUAAUGGGAACGCGUCUCCCUCCCAAGGUGAAGACUGCGGCUUCGAGUCCCGCACGGAACG [G12A U19G U35C A40U G52C U64C] is at most 0.5; for GUUCCGUUGGCAUAAUGGUAACCCAUCUCCCUCCUAAGGAGAAGACUGCGGGUUCGAGACCCAUACGGAACG [G12A G23C G25A U59A G63A] it is at most 0.5; for GUUCCGUUGGCAUAAUGGUAACGCGUCUCCCUCCUAAGGAGAAGACUGCGGAUUCGAGCCCCGUACGGAACG [G12A G52A U59C] it is at most 0.5. As to GUUCCGUUGGCAUAAUGGUAACGCGUCUCCCUCCUAAGGAGAAGACUGCGGGUUCCAGUCCCGUACGGAACG [G12A G56C], the yeast fitness stood at 0.764. With GUUCCGUUGGCAUAAUGGUAACGCGUCUCCCUCCUAAGGAGAAGACUCCGGGUUCGAGUCCCGUACCGAACG [G12A G48C G67C] the figure was at most 0.5. With GUUCCGUUGGCAUAAUGGAAACGUGUCUCCCUCCUAAGGAGAAGACUGCGGGUUCGAGUCCCGUACGGAACG [G12A U19A C24U] the figure was 0.73; with GUUCCGUUGGCAUAAUGGUAACCCGUCUCCCUCCUAAGGAGAAGACUGAGGGUUCGCGUCCCGUACGGAACG [G12A G23C C49A A57C], at most 0.5; with GUUCCGUUGGCAUAAUGGUAACGCGUCUCCCUCCUAAGGAGAAGACUGCCGGUUCGAGUCCCGUAUGGAACG [G12A G50C C66U], at most 0.5.

In the case of GUUCCGUUGGCAAGAUGGUAGCGCGUCUCCCUUCUAAGGAGAAGACUGCGGGUUCGAGUCCGGUACGGAACG [G12A U13A A14G A21G C33U C62G], the yeast fitness was at most 0.5. With GUUCCGUUGGCAUAAUGGUAACGCAUCUCCCUCCUAAGGAGAAGACUGCGGGUUCAAGUCCCGUACGGAACG [G12A G25A G56A] the figure was 0.599; with GUUCCGUUGGCAUAAUGGCAUCGCGUCUCCCUCCUAAGGAGAAGACUGCGGGUUCGAGUCCCGUACGGCACG [G12A U19C A21U A69C], 0.653; with GUUCCGUUGGCAUAAUGGUAACCCGUCUCCCUCCUAAGGAGAAGACUGCGGGUUGGAGUCCCGUACGGCACG [G12A G23C C55G A69C], 0.561. In the case of GUUCCGUUGGCAUAAUGGCAACACGUCUCCCCCCUAAGGAGACGACUGCGGGUUCGAGUCCCGUACGGAACG [G12A U19C G23A U32C A43C], the yeast fitness was at most 0.5.

Turning to GUUCCGUUGGCAUAAUGGUAACGCGUCUCCCUCCUAAGGAGAAGACUGCCGGUUCGAGUCCCGUACGCAACG [G12A G50C G68C], the yeast fitness came out at 0.522.

GUUCCGUUGGCAUAAAGGUAACGCGUGUCCCUCCUAAGGAGAAGACUGCGGGUUCGAGUCCCGUACGGAACG [G12A U16A C27G]: the yeast fitness was at most 0.5. With GUUCCGUUGGCAAAAUGGUAACGCGUCUCCCUCCUAAGGACAAGCCUGCGGGUUCGAGUCCCGUACGGAACG [G12A U13A G41C A45C] the figure was 0.546; with GUUCCGUUGGCAUAAUGGUAACGCAUCUCCCUCCUAAGGAGAAGACUGCGGGUUCGAGUCCCGUACGGAACG [G12A G25A], 0.819.
